An excerpt weighted towards active compounds, which were near 2.9% of everything screened.
Wee1 stabilizer: inhibitors of human Wee1 degradation. HeLa Luc-Wee1K328M stability, luciferase luminescence; 100% = proteasome inhibitor MG132 effect. reporter increase, % at 5 µM. 1.2% of 220,000 active. P30291. AID 1321;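 active means activation above the mean of all tested compounds plus 3 SD, set per screening run, cut at about 8.8% in these data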;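 further: cells exposed to compound for 20 h before luminescence read; 0% = DMSO alone and 100% = MG132 at 30 µM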
RanGTP-Imp inh: inhibitors of RanGTP-importin-beta interaction, primary screen, biochemical, FRET, CFP-Ran, YFP-importin-beta, homogeneous; cell-free CFP-Ran/YFP-importin-beta FRET ratio; inhibition, % (no concentration beside the values); AID 2216; 1.1% of 300,000 active;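 active means more than half of the replicate wells show a fall in the fluorescence ratio signal beyond about 16%, limit read from the data, passing the limit was not always enough; inconclusive means exactly half of the replicate wells pass the set limit; inactive means fewer than half of replicates pass the limit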;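 further: 0% = DMSO wells and 100% = Ran loaded with GDP instead of GTP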
AI-2 QS mod: Vibrio harveyi AI-2 quorum sensing modulation | activity change, % at 7.5 µM | 0.4% of 300,000 active | Vibrio harveyi JMH597 AI-2 luminescence/OD600 ratio, 9 h; stronger effect = lower value; strain lacks LuxN and CqsS sensors; 0 = neutral-control median; in the data active means activity change below about -75%, passing the limit was not always enough; inconclusive means no clear call, values can overlap the other calls;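 further: luminescence divided by OD600 gain over 9 h not by final OD600 alone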
proKLK7 act: activators of human kallikrein-7 zymogen. P49862. purified proKLK7, EDANS-DABCYL substrate fluorescence; 100% is mature enzyme control, 0% vehicle. activation, % at 7 µM. 0.9% of 370,000 active;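 active means activation above the mean of all tested compounds plus 3 SD, computed per campaign excluding outliers beyond control limits, cut at about 13% in these data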
Runt-CBFb FRET: inhibitors of human RUNX1 Runt domain binding to CBFb | Q01196+Q13951 | Cerulean-Runt/Venus-CBFb FRET ratio 530/480, 1 h | inhibition, % at 20 µM | 0.46% of 220,000 active | AID 1496;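 active means inhibition over about 50% at 20 µM in the single-dose screen, limit read from the data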;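 further: 0% = DMSO wells and 100% = excess unlabeled CBFb competitor control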
Target sequence (Q01196 whole entry, looked up, the tested form may be a part): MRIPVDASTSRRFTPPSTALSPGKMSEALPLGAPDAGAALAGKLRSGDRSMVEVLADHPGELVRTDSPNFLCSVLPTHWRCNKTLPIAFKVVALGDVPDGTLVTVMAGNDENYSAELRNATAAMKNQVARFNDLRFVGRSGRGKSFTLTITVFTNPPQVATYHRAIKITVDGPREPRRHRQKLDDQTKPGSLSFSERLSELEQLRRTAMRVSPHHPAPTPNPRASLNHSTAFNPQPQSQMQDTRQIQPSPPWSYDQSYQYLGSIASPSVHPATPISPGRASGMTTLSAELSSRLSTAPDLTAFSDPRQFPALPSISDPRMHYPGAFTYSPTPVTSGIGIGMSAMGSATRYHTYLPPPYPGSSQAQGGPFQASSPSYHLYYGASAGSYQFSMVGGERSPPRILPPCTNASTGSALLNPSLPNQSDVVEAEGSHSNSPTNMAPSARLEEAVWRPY
Target sequence (Q13951 whole entry, looked up, the tested form may be a part): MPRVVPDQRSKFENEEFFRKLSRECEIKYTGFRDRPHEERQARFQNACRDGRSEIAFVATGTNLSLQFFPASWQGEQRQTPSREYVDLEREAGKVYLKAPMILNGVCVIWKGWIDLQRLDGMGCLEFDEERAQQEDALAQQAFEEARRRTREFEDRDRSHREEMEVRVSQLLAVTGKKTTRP
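Assay system: Cerulean-Runt domain / Medium: Tris 50 mM pH 7.5, KCl, K2SO4, 0.01% BSA / Timing: protein complex preformed 1 h, compound exposure 1 h, room temperature, dark / Measured by: FRET, excitation 422 nm, emission at 530 and 480 nm / Evaluation: loss of energy transfer signal / Control set: 5 µM unlabeled CBFb as full-inhibition high control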
Runt-SMMHC FRET: inhibitors of human RUNX1 Runt domain binding to CBFb-SMMHC | Cerulean-Runt/Venus-CBFb-SMMHC FRET ratio 530/480, 1 h | 0.74% of 220,000 active | AID 1434 | Q01196+Q13951 | inhibition, % at 20 µM;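 active means mean inhibition across duplicate retests at 20 µM reaching about 50%, limit read from the data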;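 further: 0% = DMSO wells and 100% = wells with excess untagged CBFb-SMMHC; inhibitors lower the FRET ratio by blocking Runt binding to CBFb-SMMHC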
KLK7 act conf: proKLK7 activation, confirmation; shares compounds with proKLK7 act; purified proKLK7, EDANS-DABCYL substrate fluorescence; scaled: vehicle 0, mature enzyme 100; activation, % at 7 µM; 68% of 3,200 active; AID 686949;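 active means activation, as change over the incubation, above the mean of all tested compounds plus 3 SD, cut at about 13% in these data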
EDANS-DABCYL int: fluorescence interference counter-screen for KLK7 activators | shares compounds with proKLK7 act | EDANS-DABCYL substrate fluorescence interference, no enzyme, 4 h; solvent 0%, active enzyme control 100% | activation, % at 7 µM | 80% of 3,200 active;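 active means activation above the all-compound mean plus 3 SD, ignoring values outside control-based bounds, cut at about 4.8% in these data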;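 further: value is the 4 h activation minus the activation read at time zero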
EDANS interf: EDANS fluorescence interference in dose response, no enzyme. EC50, µM. 20% of 250 active. shares compounds with proKLK7 act. EDANS-DABCYL peptide fluorescence interference. AID 720493;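 active means compounds that raise the fluorescence signal in this interference counterscreen, with EC50 at or below 10 µM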;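 further: intact quenched peptide substrate alone read at 355 nm excitation and 520 nm emission; signal is fluorescence gain from T0 to T4 after four hours at room temperature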
The depositor's hits bear a star; i = inactive; ? = inconclusive; nt = no result given.

SMILES	Wee1 stabilizer	RanGTP-Imp inh	AI-2 QS mod	proKLK7 act	Runt-CBFb FRET	Runt-SMMHC FRET	KLK7 act conf	EDANS-DABCYL int	others
C=CCNc1oc(/C=C/c2ccccc2)nc1C#N	2	1	8	46*	10	30	66*	68*
CCn1nc(NC(=O)c2ccncc2)c2cc3ccccc3nc21	2	3	16	-1	6	7	nt	nt
CCC(=O)Oc1ccc2c(C)cc(=O)oc2c1C	-2	2	14	422*	11	20	697*	675*
COc1ccc2oc(=O)c(C(=O)N3CCN(c4ccccc4)CC3)cc2c1	-3	0	18	1	-3	3	nt	nt
Nc1ccccc1SCc1cn2ccccc2n1	-1	2	3	1	-1	5	nt	nt
COc1ccc(Oc2c(C)oc3c(CN(C)C)c(O)ccc3c2=O)cc1	2	-6	25	14*	3	0	32*	31*
O=C(COC(=O)c1ccccc1NCCO)NCCc1ccccc1	nt	-1	15	19*	nt	nt	16*	22*
CS(=O)(=O)Nc1ccc(-c2cncc3nccn23)cc1	nt	nt	nt	16*	nt	nt	3	4.5*
Cc1coc2cc3oc(=O)c(CC(=O)N(C)CC(=O)O)c(C)c3cc12	nt	-2	1	13*	nt	nt	14*	17*
ClCC1NCC(c2ccccc2Cl)c2c1[nH]c1ccccc21 (configuration not stated)	3	6	-13	1	1	7	nt	nt
COc1ccc(C(NC(=O)C2CCN(CCOc3ccc(Cl)cc3Cl)CC2)c2cccs2)cc1 (configuration not stated)	nt	nt	nt	-1	nt	nt	nt	nt
CN(C)CCCNC(=O)c1c(N)[nH]c(C(=O)c2ccc(Br)cc2)c1-c1ccc(Br)cc1	nt	nt	nt	0	nt	nt	nt	nt
Cc1cc(C)c2c(n1)nn1c(NCCOCCO)cc(C)nc21	-1	38*	25	61*	28	72*	78*	80*
CCOC(=O)N1CCN(C(=O)COc2ccc3c(c2)C(=O)CC(C)(C)O3)CC1	0	-1	6	31*	2	8	26*	10*	EDANS interf=>70
COc1ccc(C2Nc3ccccc3C(=O)N2NC(C)=O)c(OC)c1 (configuration not stated)	nt	1	13	21*	nt	nt	20*	16*	EDANS interf=>70
COc1ccc(CCNC(=O)c2sc(=S)n(C)c2N)cc1	1	5	13	15*	0	-3	15*	13*
Oc1ccc2ccccc2c1C=Nc1ccccc1-c1nc2ccccc2[nH]1	2	4	26	38*	8	8	-43	-39
CC(NC(=O)c1cc2c(s1)CS(=O)(=O)C2)c1ccccc1 (configuration not stated)	nt	-1	14	-1	nt	nt	nt	nt
c1coc(-c2nc(N=C3N=c4ccccc4=N3)[nH]c2-c2ccco2)c1	nt	nt	nt	0	nt	nt	nt	nt
O=C(COC(=O)c1ccccc1NCCO)Nc1cccc(S(=O)(=O)NC2=NCCCCC2)c1	nt	2	-1	17*	nt	nt	0	-4
CCNC(=O)COC(=O)c1cc(-c2ccco2)nc2ccccc12	-2	-6	17	121*	18	-13	17*	19*
CC(=O)Nc1nc2ncccn2c1-c1ccc(C)cc1	nt	nt	nt	23*	nt	nt	48*	50*
CN(C)CCCn1c(N)c(S(=O)(=O)c2ccccc2)c2nc3ccccc3nc21	1	1	15	69*	8	15	-35	-48
CC(C)C(c1nnnn1C1CCCC1)N1CCc2ccccc21 (configuration not stated)	0	nt	14	0	-1	-1	nt	nt
Cc1cccc(C(=O)Nc2c(-c3ccccc3)nc3ncccn23)c1	nt	nt	nt	9	nt	nt	nt	nt
SMILES	Wee1 stabilizer	RanGTP-Imp inh	AI-2 QS mod	proKLK7 act	Runt-CBFb FRET	Runt-SMMHC FRET	KLK7 act conf	EDANS-DABCYL int	others
CCCNc1cc(C)oc(=O)c1C(=O)CCC	3	2	8	-1	2	1	nt	nt
Cc1ccc(NC(=S)N2CCOCC2)cc1	-2	3	22	0	4	0	nt	nt
CS(=O)(=O)Nc1ccc(-c2cnc3cccnn23)cc1	nt	nt	nt	76*	nt	nt	14*	11*	EDANS interf=i
NC(=O)Cn1cc(/C=N/NC(=O)c2ccc(Cn3cc(Cl)cn3)o2)c(-c2ccccc2)n1	nt	nt	20	20*	nt	nt	2	1
CCOC(=O)CSc1nc(C)cc(C)c1C#N	-1	-2	5	30*	5	3	56*	54*
CCCCOC(=O)c1cc(=O)[nH]c(=O)[nH]1	1	3	11	0	2	0	nt	nt
CCN1C=C(C(=O)OC)C(c2cccc(C)c2)C(C(=O)OC)=C1	3	4	9	40*	49	61*	-54	-51
CCCS(=O)(=O)c1c(S(=O)(=O)CCC)c2cc(-c3ccncc3)ccn2c1C(=O)OC	2	-2	21	66*	18	109*	67*	65*
COc1cccc(CCNC(=O)C2CCC(=O)N(Cc3cccc(OC)c3)C2)c1 (configuration not stated)	nt	0	-3	-1	nt	nt	nt	nt
Nc1cccc2c1C(=O)N(C(=O)c1cccc(S(=O)(=O)N3CCCCCC3)c1)C2=O	1	19*	6	19*	12	62*	258*	269*
CC(=O)Oc1c(-c2ccco2)oc2ccccc2c1=O	0	13	2	14*	20	92*	21*	19*
CSCc1ccc(C(=O)NCC(c2cccs2)N2CCOCC2)cc1 (configuration not stated)	nt	nt	15	1	nt	nt	nt	nt
COCCn1c(N)c(C(=O)NCC2CCCO2)c2nc3ccccc3nc21 (configuration not stated)	-2	94*	21	13*	70*	79*	-143	-183
CCNCc1ccc(OCc2ccccc2F)c(OC)c1	2	nt	6	0	-2	3	nt	nt
Cc1coc2c1c(C)cc1oc(=O)c(CC(=O)NCCCCCC(=O)O)c(C)c12	nt	0	-9	18*	nt	nt	34*	28*	EDANS interf=>70
CCc1ccc(CN(C)C(=O)CCc2nnc(COc3ccccc3)o2)cc1	0	?	18	0	-5	0	nt	nt
Cc1ccc(S(=O)(=O)N2CCN(c3nccnc3C#N)CC2)cc1	0	8	15	0	2	2	nt	nt

Screening results deposited in PubChem BioAssay by several laboratories.
